Bioassay records: PubChem, several laboratories
WT yeast gro inh: growth inhibition of WT strain, primary screen, mitochondrial fusion inhibitor project, WT and mutant strains, chemical genetic. mitochondrial fusion phenotypic screen. inhibition, % at 10 µM. actives 2.1% (n = 190,000). AID 1362, 2008; in the data active means inhibition above about 58%; tested in S. cerevisiae
ABCB1 inh: ABCB1 efflux pump inhibitors, primary screen, cell-based, multiplex, flow cytometry, ABCG2 counter-screen. ATP-dependent translocase ABCB1 (Homo sapiens), P08183. CCRF-Adr cells, JC-1 efflux. inhibition, % at 6.6 µM. actives 0.067% (n = 190,000); in the data active means inhibition above about 40%;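 further: 0% = vehicle and 100% = reference inhibitor; higher value means more JC-1 retained so stronger ABCB1 efflux block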
ABCG2 inh: ABCG2 efflux pump inhibitors, primary screen, multiplex with ABCB1, IgMXP3 cells, flow cytometry. Broad substrate specificity ATP-binding cassette transporter ABCG2 (Homo sapiens), Q9UNQ0. JC-1 efflux. inhibition, % at 6.6 µM. actives 0.1% (n = 190,000). AID 1325, 2008;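 active means inhibition above 80%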;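 further: 0% = DMSO and 100% = nicardipine control wells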
Target sequence (Q9UNQ0 whole entry, looked up): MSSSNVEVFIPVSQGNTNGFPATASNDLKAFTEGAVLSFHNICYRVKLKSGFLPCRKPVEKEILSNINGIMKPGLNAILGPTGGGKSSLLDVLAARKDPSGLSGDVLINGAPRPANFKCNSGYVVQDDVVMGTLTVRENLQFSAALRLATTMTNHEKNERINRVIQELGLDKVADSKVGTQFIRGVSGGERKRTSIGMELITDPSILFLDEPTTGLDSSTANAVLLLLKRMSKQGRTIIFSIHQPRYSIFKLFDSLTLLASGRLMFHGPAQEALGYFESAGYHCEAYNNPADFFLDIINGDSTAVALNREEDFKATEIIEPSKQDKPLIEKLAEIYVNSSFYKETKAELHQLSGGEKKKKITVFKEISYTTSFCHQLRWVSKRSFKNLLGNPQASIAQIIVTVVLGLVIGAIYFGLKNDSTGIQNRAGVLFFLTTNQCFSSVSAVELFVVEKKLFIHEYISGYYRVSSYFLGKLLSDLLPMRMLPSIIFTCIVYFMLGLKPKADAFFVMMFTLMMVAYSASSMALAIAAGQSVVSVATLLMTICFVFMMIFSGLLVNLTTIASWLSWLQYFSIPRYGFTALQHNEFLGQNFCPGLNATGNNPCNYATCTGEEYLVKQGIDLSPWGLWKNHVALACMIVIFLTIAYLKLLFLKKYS
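Test system: ABCG2 IgMXP3 and barcoded ABCB1 CCRF-Adr cell mix; Schedule: cells with compound and JC-1, 10 min at 25 °C, rotating, no wash; Technique: flow cytometry of retained JC-1 fluorescence; Measure: % inhibition of efflux relative to nicardipine and DMSO; Controls: nicardipine high and DMSO low controls.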
RAM inhibit: inhibitors of the yeast RAM network, primary screen, dse1pr::URA3 reporter, 5-FOA selection. S. cerevisiae dse1pr::URA3 reporter, 5-FOA growth OD615, 2 d; analog-sensitive cbk1-as2 kinase mutant strain. inhibition, % at 50 µM. actives 1.8% (n = 190,000). AID 868, 2007;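 active means inhibition above a set limit, 3 SD over mean compound inhibition, cut at about 8.4% in these data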;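 further: 0% = DMSO-only wells with no growth and 100% = 10 µM 1-NA-PP1 full growth; inhibition rescues growth on 5-FOA so higher OD means more RAM inhibition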
L major viab: Leishmania major promastigote growth inhibition, primary screen. Leishmania major promastigotes, resazurin fluorescence viability. inhibition, % at 10 µM. AID 1063, 2008. actives 9% (n = 200,000); in the data active means inhibition above about 50%;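 further: promastigotes grown with compound for 44 hours at 28 °C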
* hit, by the source's call. A selection: hits, their analogues and other compounds. The true share with any hit is near 12%.

How did CC1=NOC(=O)/C1=C\c1ccc(-c2ccc(Br)cc2C(=O)O)o1 do in these assays?
WT yeast gro inh: -12.5; ABCB1 inh: -0.1; ABCG2 inh: -0.2; RAM inhibit: 0.6; L major viab: -3.8

Results for CN(C)CCCN(C(=O)CCOc1ccccc1)c1nc2c(F)cccc2s1 ?
WT yeast gro inh: 11.2; ABCB1 inh: 1.0; ABCG2 inh: 2.1; RAM inhibit: 1.1; L major viab: 50.3*

Results for O=C(c1ccc(C#CC2(O)CCCCC2)cc1)N1CCN(C(c2ccccc2)c2ccccc2)CC1 ?
ABCB1 inh: 0.7; ABCG2 inh: 3.0; RAM inhibit: 2.5; L major viab: 45.6

How did NC(=O)C1(N2CCCCC2)CCN(C(=S)Nc2cccc(Cl)c2)CC1 do in these assays?
WT yeast gro inh: 8.4; ABCB1 inh: 0.2; ABCG2 inh: 0.2; RAM inhibit: 0.7; L major viab: -6.3

How did Cc1ccc(S(=O)(=O)N(C)c2ccc(OCC(=O)Nc3nc(-c4ccccc4)cs3)cc2)cc1 do in these assays?
WT yeast gro inh: 3.9; ABCB1 inh: 0.4; ABCG2 inh: 1.5; RAM inhibit: 3.6; L major viab: 89.3*

What do the screens show for `Cc1ccc2nc3c(c(Nc4ccc5c(c4)OCCO5)c2c1)CCC3`?
WT yeast gro inh: 4.2; ABCB1 inh: 3.7; ABCG2 inh: 6.6; RAM inhibit: -0.1; L major viab: 98.4*

Results for COc1ccc(C2CC(c3ccc(Br)cc3)Nc3nc(N)nn32)cc1 (stereo not drawn) ?
WT yeast gro inh: -5.1; ABCB1 inh: -0.2; ABCG2 inh: -0.4; RAM inhibit: 0.5; L major viab: 9.0

What do the screens show for `CCc1ccc(OCC(=O)Nc2cccc3c2CCCC3)cc1`?
WT yeast gro inh: 20.6; ABCB1 inh: 0.0; ABCG2 inh: 0.2; RAM inhibit: 2.8; L major viab: -6.2

Results for COC(=O)c1[nH]c2ccccc2c1NC(=O)CN1CCN(C/C=C/c2ccccc2)CC1 ?
WT yeast gro inh: 10.3; ABCB1 inh: 5.5; ABCG2 inh: 6.0; RAM inhibit: 0.8; L major viab: 63.6*

Results for CC(=O)N1Cc2cc([N+](=O)[O-])ccc2Oc2ccccc21 ?
WT yeast gro inh: -5.5; ABCB1 inh: 0.1; ABCG2 inh: 1.3; RAM inhibit: 1.0; L major viab: -8.4

What do the screens show for `COc1ccc(-c2ccc(C(c3c(C)[nH][nH]c3=O)c3c(C)[nH][nH]c3=O)o2)c([N+](=O)[O-])c1`?
WT yeast gro inh: 20.3; ABCB1 inh: -0.4; ABCG2 inh: 0.0; RAM inhibit: -0.4; L major viab: 61.0*

What do the screens show for `CCOc1ccccc1NC(=O)COC(=O)c1cc(C(=O)OC)cc([N+](=O)[O-])c1`?
WT yeast gro inh: -4.4; ABCB1 inh: 1.3; ABCG2 inh: 25.4; RAM inhibit: 3.0; L major viab: 26.9

What do the screens show for `CCOC(=O)N1CCC(=NNC(=O)COc2cccc(C)c2)CC1`?
WT yeast gro inh: -10.1; ABCB1 inh: -0.1; ABCG2 inh: -2.8; RAM inhibit: 0.6; L major viab: -5.4

Results for CCc1ccc(C2=NN(CCC(=O)NC(C)CCc3ccccc3)C(=O)CC2)cc1 (stereo not drawn) ?
WT yeast gro inh: 24.0; ABCB1 inh: 0.5; ABCG2 inh: 5.0; RAM inhibit: 4.7; L major viab: 94.7*

What do the screens show for `S=C(NC1CC2CCC1C2)N1CCN(c2cccc(Cl)c2)CC1` (stereo not drawn)?
WT yeast gro inh: 5.5; ABCB1 inh: -0.1; ABCG2 inh: 7.9; RAM inhibit: 4.4; L major viab: 2.8

How did CC1=CC(=NOC(=O)/C=C/c2ccccc2)C=C(C)C1=O do in these assays?
WT yeast gro inh: -18.6; ABCB1 inh: -0.1; ABCG2 inh: 1.0; RAM inhibit: 2.7; L major viab: 100.5*

What do the screens show for `O=C(CSc1nc2ccccc2[nH]1)c1ccc(Cl)s1`?
WT yeast gro inh: 0.8; ABCB1 inh: 0.0; ABCG2 inh: -0.2; RAM inhibit: 2.5; L major viab: 80.4*

How did CCOCCCNC(=O)/C(C#N)=C/c1ccc(C(=O)OC)cc1 do in these assays?
WT yeast gro inh: -1.8; ABCB1 inh: 0.5; ABCG2 inh: 6.0; RAM inhibit: 2.4; L major viab: 57.6*
